According to ChEMBL document CHEMBL1134346, “Labeling and evaluation of N-[11C]methylated quinoline-2-carboxamides as potential radioligands for visualization of peripheral benzodiazepine receptors” (J Med Chem, 2001):

Target: Translocator protein (Rattus norvegicus) (UniProt P16257)
Assay: Tissue (blood) concentration of radioactivity at 30 min post-injection into Albino male CD rats after pretreatment with cold PK 11195.
Format: functional, tissue-based
Conditions: not given
Procedure, shortened: (§1)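 Separate groups of five rats received tail-vein PK 11195 (1.4-1.6 mg; 5 mg/kg) in 30 µL DMSO:EtOH 1:1, or vehicle alone, immediately before iv radioligand (90-170 µCi in saline, 0.9-1 Ci/µmol). Rats were decapitated at 30 min and tissues gamma-counted; values are %I.D./g.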

Translocator protein (Rattus norvegicus), sequence (P16257 whole entry, looked up): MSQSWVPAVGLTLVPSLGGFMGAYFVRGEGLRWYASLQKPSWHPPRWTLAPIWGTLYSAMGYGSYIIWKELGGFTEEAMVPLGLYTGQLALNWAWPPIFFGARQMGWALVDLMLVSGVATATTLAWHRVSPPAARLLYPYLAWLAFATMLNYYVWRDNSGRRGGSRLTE

Row | Structure (SMILES) | I.D./g [%]
1 | Cc1c(C(=O)N(C)Cc2ccccc2)nc2ccccc2c1-c1ccccc1 | > 0.02

Species on record: Rattus norvegicus
Assay: Tissue (cortex) concentration of radioactivity at 30 min post-injection into Albino male CD rats with vehicle.
Format: ADME, organism-based
Conditions: in vivo, 0.5 h
Procedure, shortened: as §1

Row | Structure (SMILES) | I.D./g [%]
2 | Cc1c(C(=O)N(C)Cc2ccccc2)nc2ccccc2c1-c1ccccc1 | 0.02

Species on record: Rattus norvegicus
Assay: Tissue (liver) concentration of radioactivity at 30 min post-injection into Albino male CD rats with vehicle.
Format: ADME, organism-based
Conditions: in vivo, 0.5 h
Procedure, shortened: as §1

Row | Structure (SMILES) | I.D./g [%]
3 | Cc1c(C(=O)N(C)Cc2ccccc2)nc2ccccc2c1-c1ccccc1 | 0.08

Target: Translocator protein (Rattus norvegicus) (UniProt P16257)
Assay: Tissue (lung) concentration of radioactivity at 30 min post-injection into Albino male CD rats after pretreatment with cold PK 11195.
Format: functional
Conditions: not given
Procedure, shortened: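 Blocking study in male albino CD rats, five per group. Immediately before the 11C radioligand (in saline, i.v. tail vein), rats received 30 µL tail-vein PK 11195 (5 mg/kg; 1.4-1.6 mg) in DMSO:EtOH 1:1, or vehicle. Rats were decapitated at 30 min. Tissues were dissected, washed, gamma-counted and weighed as in the biodistribution study. Results are %I.D./g.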

Row | Structure (SMILES) | I.D./g [%]
4 | Cc1c(C(=O)N(C)Cc2ccccc2)nc2ccccc2c1-c1ccccc1 | < 0.05

Species on record: Rattus norvegicus
Assay: Tissue (cerebellum) distribution in Albino male CD rats after 5 minutes expressed as percent of injected dose per gram of organ.
Format: ADME, organism-based
Conditions: in vivo
Procedure, shortened: (§2)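 Radioligand given in saline into tail vein of male albino CD rats (225-250 g); 100-200 µCi per animal, 1-2 Ci/µmol at injection depending on radioligand. Three rats per time point were decapitated under light ether anaesthesia. Blood, plasma, brain regions and washed organs were weighed and gamma-counted. Uptake is %I.D./g tissue, mean ± SD.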

Row | Structure (SMILES) | I.D./g [%]
5 | Cc1c(C(=O)N(C)Cc2ccccc2)nc2ccccc2c1-c1ccccc1 | 0.25

Species on record: Rattus norvegicus
Assay: Tissue (intestine) distribution in Albino male CD rats after 5 minutes expressed as percent of injected dose per gram of organ.
Format: ADME, organism-based
Conditions: in vivo
Procedure, shortened: as §2

Row | Structure (SMILES) | I.D./g [%]
6 | Cc1c(C(=O)N(C)Cc2ccccc2)nc2ccccc2c1-c1ccccc1 | 0.3

Species on record: Rattus norvegicus
Assay: Tissue (pituitary) distribution in Albino male CD rats after 30 minutes expressed as percent of injected dose per gram of organ.
Format: ADME, organism-based, Pituitary gland
Conditions: in vivo, 0.5 h
Procedure, shortened: (§3)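 Male albino CD rats (225-250 g) received the 11C-labelled radioligand in saline by tail-vein injection. Three rats per time point were decapitated under light ether anaesthesia at 5, 15, 30, 60 or 90 min. Blood was collected heparinized and plasma separated by centrifugation. The pituitary was dissected from the brain. Lung, liver (three-lobe pieces) and right deltoid muscle were sampled, washed in cold saline, gamma-counted and weighed. Results are %I.D./g.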

Row | Structure (SMILES) | I.D./g [%]
7 | Cc1c(C(=O)N(C)Cc2ccccc2)nc2ccccc2c1-c1ccccc1 | 0.3

Species on record: Rattus norvegicus
Assay: Tissue (blood) distribution in Albino male CD rats after 90 minutes expressed as percent of injected dose per gram of organ.
Format: ADME, organism-based
Conditions: in vivo, 1.5 h
Procedure, shortened: as §2

Row | Structure (SMILES) | I.D./g [%]
8 | Cc1c(C(=O)N(C)Cc2ccccc2)nc2ccccc2c1-c1ccccc1 | 0.04

Species on record: Rattus norvegicus
Assay: Tissue (plasma) distribution in Albino male CD rats after 30 minutes expressed as percent of injected dose per gram of organ.
Format: ADME, organism-based
Conditions: in vivo, 0.5 h
Procedure, shortened: as §3

Row | Structure (SMILES) | I.D./g [%]
9 | Cc1c(C(=O)N(C)Cc2ccccc2)nc2ccccc2c1-c1ccccc1 | 0.06

Species on record: Rattus norvegicus
Assay: Tissue (adrenal gland) distribution in Albino male CD rats after 15 minutes expressed as percent of injected dose per gram of organ.
Format: ADME, organism-based
Conditions: in vivo, 0.25 h
Procedure, shortened: as §2

Row | Structure (SMILES) | I.D./g [%]
10 | Cc1c(C(=O)N(C)Cc2ccccc2)nc2ccccc2c1-c1ccccc1 | 2.29

Species on record: Rattus norvegicus
Assay: Tissue (heart) distribution in Albino male CD rats after 15 minutes expressed as percent of injected dose per gram of organ.
Format: ADME, organism-based
Conditions: in vivo, 0.25 h
Procedure, shortened: as §2

Row | Structure (SMILES) | I.D./g [%]
11 | Cc1c(C(=O)N(C)Cc2ccccc2)nc2ccccc2c1-c1ccccc1 | 2.62

Species on record: Rattus norvegicus
Assay: Tissue (pituitary) distribution in Albino male CD rats after 5 minutes expressed as percent of injected dose per gram of organ.
Format: ADME, organism-based, Pituitary gland
Conditions: in vivo
Procedure, shortened: as §3

Row | Structure (SMILES) | I.D./g [%]
12 | Cc1c(C(=O)N(C)Cc2ccccc2)nc2ccccc2c1-c1ccccc1 | 0.33

Species on record: Rattus norvegicus
Assay: Tissue (plasma) distribution in Albino male CD rats after 5 minutes expressed as percent of injected dose per gram of organ.
Format: ADME, organism-based
Conditions: in vivo
Procedure, shortened: as §3

Row | Structure (SMILES) | I.D./g [%]
13 | Cc1c(C(=O)N(C)Cc2ccccc2)nc2ccccc2c1-c1ccccc1 | 0.16

Target: Translocator protein (Rattus norvegicus) (UniProt P16257)
Assay: Tissue (liver) concentration of radioactivity at 30 min post-injection into Albino male CD rats after pretreatment with cold PK 11195.
Format: functional, tissue-based
Conditions: not given
Procedure, shortened: as §1

Row | Structure (SMILES) | I.D./g [%]
14 | Cc1c(C(=O)N(C)Cc2ccccc2)nc2ccccc2c1-c1ccccc1 | < 0.16

Species on record: Rattus norvegicus
Assay: Tissue (adrenal gland) distribution in Albino male CD rats after 90 minutes expressed as percent of injected dose per gram of organ.
Format: ADME, organism-based
Conditions: in vivo, 1.5 h
Procedure, shortened: as §2

Row | Structure (SMILES) | I.D./g [%]
15 | Cc1c(C(=O)N(C)Cc2ccccc2)nc2ccccc2c1-c1ccccc1 | 3.74

Species on record: Rattus norvegicus
Assay: Tissue (muscle) distribution in Albino male CD rats after 60 minutes expressed as percent of injected dose per gram of organ.
Format: ADME, organism-based
Conditions: in vivo, 1 h
Procedure, shortened: as §3

Row | Structure (SMILES) | I.D./g [%]
16 | Cc1c(C(=O)N(C)Cc2ccccc2)nc2ccccc2c1-c1ccccc1 | 0.14

Species on record: Rattus norvegicus
Assay: Tissue (pituitary) distribution in Albino male CD rats after 15 minutes expressed as percent of injected dose per gram of organ.
Format: ADME, organism-based, Pituitary gland
Conditions: in vivo, 0.25 h
Procedure, shortened: as §3

Row | Structure (SMILES) | I.D./g [%]
17 | Cc1c(C(=O)N(C)Cc2ccccc2)nc2ccccc2c1-c1ccccc1 | 0.49

Species on record: Rattus norvegicus
Assay: Tissue (plasma) distribution in Albino male CD rats after 90 minutes expressed as percent of injected dose per gram of organ.
Format: ADME, organism-based
Conditions: in vivo, 1.5 h
Procedure, shortened: as §3

Row | Structure (SMILES) | I.D./g [%]
18 | Cc1c(C(=O)N(C)Cc2ccccc2)nc2ccccc2c1-c1ccccc1 | 0.05

Species on record: Rattus norvegicus
Assay: Tissue (intestine) distribution in Albino male CD rats after 30 minutes expressed as percent of injected dose per gram of organ.
Format: ADME, organism-based
Conditions: in vivo, 0.5 h
Procedure, shortened: as §2

Row | Structure (SMILES) | I.D./g [%]
19 | Cc1c(C(=O)N(C)Cc2ccccc2)nc2ccccc2c1-c1ccccc1 | 0.55

Species on record: Rattus norvegicus
Assay: Tissue (spleen) distribution in Albino male CD rats after 60 minutes expressed as percent of injected dose per gram of organ.
Format: ADME, organism-based
Conditions: in vivo, 1 h

Row | Structure (SMILES) | I.D./g [%]
20 | Cc1c(C(=O)N(C)Cc2ccccc2)nc2ccccc2c1-c1ccccc1 | 1.55
